Screening results from PubChem BioAssay.
UPR CHOP act: apoptotic UPR (CHOP) activation. actives 0.34% (n = 330,000). CHO-CHOP luciferase reporter, luminescence; percent of tunicamycin response over DMSO baseline. AID 449763. activation, % at 10 µM;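 active means at 10 µM dose, activation of 40% or more, normalized to positive control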;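 further: 100% = tunicamycin at 10 µg/mL and 0% = DMSO alone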
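Test system: CHO CHOP reporter cells. Input: 500 CHO-CHOP cells per well. Medium: F12 with 10% FBS. Technique: luciferase luminescence. Measure: percent activation relative to tunicamycin control. Dosing: 10 µM compound, 0.5% DMSO. Timing: 16-18 h cell attachment, then 6 h compound exposure, 37 °C.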
XBP1 UPR activ: adaptive UPR (XBP1) activation. CHO-XBP1 luciferase reporter, IRE1-XBP1 UPR activation, luminescence; percent of tunicamycin response, DMSO as zero. activation, % at 20 µM. actives 0.33% (n = 330,000). AID 463104;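 active means versus positive control, 20 µM dose yields 30% or more activation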;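 further: 100% = tunicamycin at 10 µg/mL and 0% = DMSO only wells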
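assay system = CHO-XBP1 luciferase reporter cells | amount = 1000 cells/well | buffer or medium = F12 plus 10% FBS | compound dosing = single point, 20 µM final compound, 1% DMSO | incubation = 16-18 h cell attachment at 37 °C, then 6 h compound exposure | detection = Steady-Glo luminescence read | controls = tunicamycin 10 µg/mL and vehicle-only wells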
MDM2 E3 inh: inhibitors of human Mdm2 E3 ubiquitin ligase. Q00987. cell-based MDM2 ubiquitination luciferase reporter, 2 h; 0 = plate control, 100 = twice control, blank-subtracted. signal enhancement, % at 5 µM. actives 0.11% (n = 210,000). AID 1230;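 active means signal enhancement of 30% or more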;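 further: luminescence tracks abundance of the self-degrading MDM2-luciferase fusion protein; higher signal means inhibition of MDM2 E3 ligase activity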
Target sequence (Q00987 whole entry, looked up, the tested form may be a part): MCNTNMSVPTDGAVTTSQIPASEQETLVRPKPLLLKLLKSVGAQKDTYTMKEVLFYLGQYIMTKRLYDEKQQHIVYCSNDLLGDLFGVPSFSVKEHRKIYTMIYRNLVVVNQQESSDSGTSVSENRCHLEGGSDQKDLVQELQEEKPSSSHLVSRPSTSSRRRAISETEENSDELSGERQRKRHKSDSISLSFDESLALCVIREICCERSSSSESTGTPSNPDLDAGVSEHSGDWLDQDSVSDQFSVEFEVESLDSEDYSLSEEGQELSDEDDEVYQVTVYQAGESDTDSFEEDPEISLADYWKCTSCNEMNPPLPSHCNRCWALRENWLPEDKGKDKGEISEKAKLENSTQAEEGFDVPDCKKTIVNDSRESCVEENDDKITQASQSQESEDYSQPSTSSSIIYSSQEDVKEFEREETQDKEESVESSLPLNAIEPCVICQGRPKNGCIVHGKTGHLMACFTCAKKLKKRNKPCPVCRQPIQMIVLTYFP
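Material: Stable MDM2–luciferase fusion reporter cells | Amount: 2000 cells seeded into each well | Dosing: One concentration, 5 µM, with 0.2% DMSO | Incubation: 4 h cell settling then 2 h compound exposure, 37 °C | Measured by: Luciferase luminescence | Read-out basis: % enhancement relative to plate controls after blank subtraction | Benchmarks: Control and blank well means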
Dynein transport: dynein cargo transport inhibition | 3617.4 mouse cells, GR-EGFP nuclear translocation imaging; test concentration mostly 20 µM; stimulated with dexamethasone, 1 µM; stronger effect = lower value | z-score, hits read low | actives 0.47% (n = 220,000) | AID 1381;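 active means plate z-score of nuclear minus cytoplasmic receptor signal below a set negative limit, without overly bright fluorescence or cell loss, cut at about -3.5 in these data, passing the limit was not always enough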;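 further: z-score of nuclear minus cytoplasmic ring GR-EGFP intensity difference per well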
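Buffer or medium – tet-free medium with charcoal-stripped serum · Signal – automated 10x imaging of fixed Hoechst-stained cells · Also added – dexamethasone agonist, 1.0 µM final, for 30 min · Incubation – induction 48 h, compound 1 h, agonist 30 min · Read-out – GR-EGFP nuclear translocation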
B2AR ag: agonists of human beta-2 adrenergic receptor inducing internalization; Am2.2-beta2AR cells, FAP receptor internalization, flow cytometry; response, % (no concentration beside the values); actives 0.43% (n = 340,000);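 active means response above a set limit, near 3 SD of response in nonfluorescent compounds, cut at about 42% in these data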
Mdm2-MdmX inh: human Mdm2/MdmX binding inhibition | O15151+Q00987 | SaOS-2 split-luciferase Mdm2/MdmX complementation, luminescence | inhibition, % at 8 µM | actives 3% (n = 330,000) | AID 485346;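 active means inhibition of at least 50% at 8 µM in the primary screen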
Mdm2-MdmX conf: confirmation of human Mdm2/MdmX interaction inhibitors. shares compounds with Mdm2-MdmX inh. Mdm2-MdmX binding, luminescent assay. inhibition, % at 8 µM. actives 55% (n = 10,000). AID 489028; in the data active means inhibition above about 40%
Full FLuc ctr: counter-screen for Mdm2/MdmX inhibitors: full-length luciferase. actives 77% (n = 6,200). shares compounds with Mdm2-MdmX inh. SaOS-2 full-length luciferase counterscreen, luminescence. inhibition, % at 8 µM. AID 504607;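 active means mean inhibition at 8 µM reaching about 37%, which flags the compound as non-specific, limit read from the data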;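 further: p53-null SaOS-2 cells with luciferase driven by a doxycycline-inducible promoter; compound on cells about two nights before reading with doxycycline added after day one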
Starred values were filed as active, the others as inactive. Sampled rows, rich in hits. Any-hit rate of the full collection: about 3.7%.

For Cc1cc(C)cc(N2C(=O)NC(=O)/C(=C/c3cccn3-c3ccc(Cl)cc3)C2=O)c1 the results were UPR CHOP act 99*, XBP1 UPR activ -2, Dynein transport -1.2, B2AR ag 7, Mdm2-MdmX inh 66* and Mdm2-MdmX conf 17.
Clc1ccc(COC(Cn2ccnc2)c2ccc(Cl)cc2Cl)cc1 (centres undefined) was read as UPR CHOP act 1, XBP1 UPR activ -6, Dynein transport 0.35, B2AR ag 5 and Mdm2-MdmX inh 34.
`COc1ccc(OC)c(CN2CCCC(C(=O)c3sccc3C)C2)c1` (centres undefined) gave UPR CHOP act -2, XBP1 UPR activ -2, MDM2 E3 inh -15, Dynein transport 0.32, B2AR ag -6 and Mdm2-MdmX inh 12.
Screening CCC(C)n1c(O)c(C=Nc2cccc(C(F)(F)F)c2)c(=O)[nH]c1=S (centres undefined) returned UPR CHOP act 1, XBP1 UPR activ -2, MDM2 E3 inh -9, Dynein transport -0.05, B2AR ag -20 and Mdm2-MdmX inh 7.
For CN1/C(=C\C=C\C2=[N+](C)c3ccc4ccccc4c3C2(C)C)C(C)(C)c2ccccc21 the results were UPR CHOP act -9, XBP1 UPR activ -6, MDM2 E3 inh -64, Dynein transport -1.6, Mdm2-MdmX inh 100*, Mdm2-MdmX conf 100* and Full FLuc ctr 0.
`CC(=O)O[C@H]1[C@H]2O[C@]23[C@@H]2CC[C@]4(O)C[C@@H](O)CC[C@]4(C)C2CC[C@]3(C)[C@H]1c1ccc(=O)oc1` (some centres undefined) gave UPR CHOP act -1, XBP1 UPR activ -5, B2AR ag 5, Mdm2-MdmX inh 85*, Mdm2-MdmX conf 64* and Full FLuc ctr 48*.
For CN(C)C(=O)O/N=C(\N)COc1ccc(C(C)(C)C)cc1 the results were UPR CHOP act 2, XBP1 UPR activ 4, MDM2 E3 inh -16, Dynein transport -0.34, B2AR ag 6, Mdm2-MdmX inh 98*, Mdm2-MdmX conf 96* and Full FLuc ctr 57*.
FC(F)(F)c1ccc(NC2=NCCCS2)cc1 was read as UPR CHOP act 1, XBP1 UPR activ 4, B2AR ag 2 and Mdm2-MdmX inh 0.
O=C1NC(=O)C(CCc2ccncc2)(Cc2cccc(Cl)c2Cl)C(=O)N1c1ccc(Br)cc1 (centres undefined) was read as UPR CHOP act -2, XBP1 UPR activ -3, MDM2 E3 inh -17, Dynein transport -0.71, B2AR ag -5, Mdm2-MdmX inh 58*, Mdm2-MdmX conf 54* and Full FLuc ctr 43*.
`C#CCOc1cc(C2C3=C(COC3=O)Nc3cc4c(cc32)OCO4)ccc1OC` (centres undefined) gave UPR CHOP act 0, XBP1 UPR activ 19, MDM2 E3 inh 6, Dynein transport 0.54, B2AR ag 10, Mdm2-MdmX inh 59*, Mdm2-MdmX conf 58* and Full FLuc ctr 80*.
`CC1=Nc2ccccc2/C1=C/c1c(O)[nH]c(=O)[nH]c1=O` gave UPR CHOP act 2, XBP1 UPR activ -5, B2AR ag 19 and Mdm2-MdmX inh 27.
O=C(NC1CCCCC1)N1Cc2ccccc2-n2nncc2C1 was read as B2AR ag -2.
